From ChEMBL document CHEMBL1129996, “1-Aryl-3,5-dihydro-4H-2,3-benzodiazepin-4-ones: novel AMPA receptor antagonists” (J Med Chem, 1997)
“And” between values parts separate entries of the source, which are not always exact repeats. Equal entries are not always repeated.

What was measured:
Mus musculus [1] = test: Anticonvulsant activity against tonic phase of the audiogenic seizures in DBA / 2 mice 30 min after ip administration at a dose range 10-66 uM/kg; format: functional; details: 0.5 h
Procedure, shortened: (§1)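 Groups of 10 DBA/2 mice of either sex; drug ip (0.1 mL/10 g) as fresh solution in 50% DMSO/50% saline, 30 min before auditory stimulation (12-16 kHz, 109 dB, 60 s or until tonic extension) under perspex dome after 60 s habituation. Latency and incidence of wild running, clonic and tonic phases scored; ED50 (95% confidence limits) by Litchfield-Wilcoxon.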

Mus musculus [2] = test: Anticonvulsant activity against clonic phase of the audiogenic seizures in DBA / 2 mice 30 min after ip administration at a dose range 10-66 uM/kg; format: functional; details: 0.5 h; procedure, shortened: as §1
Mus musculus [3] = test: Anticonvulsant activity against the clonic seizures induced by icv injection of AMPA in DBA / 2 mice at a dose range of 10-66 uM/kg; format: functional; details: central
Mus musculus [4] = test: Anticonvulsant activity against the tonic seizures induced by icv injection of AMPA in DBA / 2 mice at a dose range of 10-66 uM/kg; format: functional; details: central
Mus musculus [5] = species on record: Mus musculus; test: Audiogenic seizures after concomitant treatment with Flumazenil (24.72 uM) in DBA / 2 mice clonic phase; format: functional
Mus musculus [6] = species on record: Mus musculus; test: Audiogenic seizures after concomitant treatment with Flumazenil (24.72 uM) in DBA / 2 mice tonic phase; format: functional
Mus musculus [7] = species on record: Mus musculus; test: Audiogenic seizures after concomitant treatment with Flumazenil (8.24 uM) in DBA / 2 mice clonic phase; format: functional
Mus musculus [8] = species on record: Mus musculus; test: Audiogenic seizures after concomitant treatment with Flumazenil (8.24 uM) in DBA / 2 mice tonic phase; format: functional
[9] = Relative lipophilicity of compound; format: physicochemical; details: reversed-phase TLC, acetone/water 2:1
Procedure, shortened: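 Reversed-phase TLC type lipophilicity: plates dried 105 °C 1 h, mobile phase acetone:water 2:1, 1 µL of 3 mg/mL CHCl3 solution spotted; five runs with varied positions, mean Rf converted as Rm = log[(1/Rf) - 1].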

[10] = Therapeutic index it is the ratio between TD50 and ED50 (from the clonic phase of the audiogenic seizures); details: read-out: TI
Procedure, shortened: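 Therapeutic index computed as rotarod TD50 divided by ED50 for the clonic phase of audiogenic seizures in DBA/2 mice.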

[11] = Motor toxicity in 50% of mice on locomotion assessed by Rotarod test following 30 min ip administration; format: organism-based; details: mouse, in vivo
Procedure, shortened: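 Male Swiss mice (20-26 g, 48-54 days), groups of 10, trained on rotarod (3 cm, 8 rpm); tested 30 min after ip dosing. Impairment = failure to stay on for 2 min; TD50 (95% confidence limits) by Litchfield-Wilcoxon.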

Mus musculus [12] = test: Anticonvulsant activity against tonic phase of the audiogenic seizures in DBA / 2 mice 30 min after ip administration at a dose range 3.3-66 uM/kg; format: functional; details: 0.5 h
Procedure, shortened: (§2)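 Groups of 10 DBA/2 mice of either sex, dosed ip (0.1 mL/10 g) with fresh solution in 50% DMSO/50% saline; 30 min later exposed under a perspex dome (after 60 s habituation) to 12-16 kHz, 109 dB sound for 60 s or until tonic extension. Scored for latency and incidence of wild running, clonus, tonus; ED50 (95% limits) by Litchfield-Wilcoxon.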

Mus musculus [13] = test: Anticonvulsant activity against clonic phase of the audiogenic seizures in DBA / 2 mice 30 min after ip administration at a dose range 3.3-66 uM/kg; format: functional; details: 0.5 h; procedure, shortened: as §2
Mus musculus [14] = test: Anticonvulsant activity against the clonic seizures induced by icv injection of AMPA in DBA / 2 mice at a dose range of 10-100 uM/kg; format: functional; details: central
Mus musculus [15] = test: Anticonvulsant activity against the maximal electroshock in Swiss mice after 45 minutes pretreatment at a dose range 10-100 uM/kg; format: functional
Procedure, shortened: (§3)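 Swiss mice dosed ip in 50% DMSO/50% saline 45 min before ear-clip electroshock (50 mA, 20 ms pulses, 35 Hz, 400 ms). Protection = abolition of tonic hindlimb extension. Usually 4-5 doses with 8-10 mice each; ED50 (95% confidence limits) by Litchfield-Wilcoxon.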

Mus musculus [16] = test: Anticonvulsant activity against the tonic seizures induced by icv injection of AMPA in DBA / 2 mice at a dose range of 10-100 uM/kg; format: functional; details: central
Mus musculus [17] = test: Pentylenetetrazole-induced seizures in Swiss mice after 45 min pretreatment at a dose range 10-100 uM/kg; format: functional
Procedure, shortened: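 Male Swiss mice (20-26 g), compound ip in 50% DMSO/50% saline 45 min before sc pentylenetetrazole at CD97 (85 mg/kg), then observed 30 min. Protection is absence of clonic spasms lasting at least 5 s. Typically 4-5 doses, 8-10 mice per dose. ED50 with 95% confidence limits by Litchfield and Wilcoxon.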

Mus musculus [18] = test: Audiogenic seizures after pretreatment with Aniracetam in DBA / 2 mice clonic phase at a dose range of 10-200 uM/kg; format: functional
Procedure, shortened: (§4)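 DBA/2 mice pretreated with aniracetam 50 nmol icv 60 min before auditory testing, with ip 2,3-benzodiazepine; audiogenic clonic and tonic phases scored; ED50 by Litchfield-Wilcoxon.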

Mus musculus [19] = test: Audiogenic seizures after pretreatment with Aniracetam in DBA / 2 mice tonic phase at a dose range of 10-200 uM/kg; format: functional; procedure, shortened: as §4
Mus musculus [20] = test: Anticonvulsant activity against tonic phase of the audiogenic seizures in DBA / 2 mice 30 min after ip administration at a dose range 3.3-100 uM/kg; format: functional; details: 0.5 h; procedure, shortened: as §1
Mus musculus [21] = test: Anticonvulsant activity against clonic phase of the audiogenic seizures in DBA / 2 mice 30 min after ip administration at a dose range 3.3-100 uM/kg; format: functional; details: 0.5 h; procedure, shortened: as §1
Mus musculus [22] = test: Anticonvulsant activity against the maximal electroshock in Swiss mice after 45 minutes pretreatment at a dose range 10-150 uM/kg; format: functional; procedure, shortened: as §3
Mus musculus [23] = test: Pentylenetetrazole-induced seizures in Swiss mice after 45 min pretreatment at a dose range 10-150 uM/kg; format: functional

Structure (SMILES)	ED50 (Mus musculus [5]) [µmol/kg]	ED50 (Mus musculus [6]) [µmol/kg]	ED50 (Mus musculus [7]) [µmol/kg]	ED50 (Mus musculus [8]) [µmol/kg]	Rm [9]	therapeutic index (TD50/ED50) [10]	TD50 at 0.5 h [11] [µmol/kg]	ED50 (Mus musculus [14]) [µmol/kg]	ED50 (Mus musculus [16]) [µmol/kg]	ED50 (Mus musculus [18]) [µmol/kg]	ED50 (Mus musculus [19]) [µmol/kg]	further results
COc1cc2c(cc1OC)C(c1cccc(N)c1)=NNC(=O)C2	29.2	17.5	21	18.2	-0.525	2.7	51.5	–	–	–	–	ED50 (Mus musculus [1]): 18.3 µmol/kg and 5.69 mg/kg; ED50 (Mus musculus [2]): 19.3 µmol/kg and 6 mg/kg; ED50 (Mus musculus [3]): 30.9 µmol/kg; ED50 (Mus musculus [4]): 27.8 µmol/kg
CC1=NN=C(c2ccc(N)cc2)c2cc3c(cc2C1)OCO3 [GYKI-52466]	39.5	29.7	37.8	26.7	-0.298	–	76.1	57.5	40.5	134	100	ED50 (Mus musculus [12]): 25.3 µmol/kg and 7.41 mg/kg; ED50 (Mus musculus [13]): 35.8 µmol/kg and 10.5 mg/kg; ED50 (Mus musculus [15]): 35.7 µmol/kg; ED50 (Mus musculus [17]): 68.3 µmol/kg
COc1cc2c(cc1OC)C(c1ccc(N)cc1)=NNC(=O)C2	12	10.2	14.1	12	-0.602	3.8	56.8	32.1	25	65.2	58.2	ED50 (Mus musculus [20]): 12.6 µmol/kg and 3.92 mg/kg; ED50 (Mus musculus [21]): 15 µmol/kg and 4.66 mg/kg; ED50 (Mus musculus [22]): 15.9 µmol/kg; ED50 (Mus musculus [23]): 22.6 µmol/kg
